# Data published in ChEMBL document CHEMBL4513216, “Probing the Open Global Health Chemical Diversity Library for Multistage-Active Starting Points for Next-Generation Antimalarials” (ACS Infect Dis, 2020).
# Assay: Toxicity liver stage against HepG2, at 10uM
# Assay type: cell-based
# Set-up: test concentration 10 uM, cell line HepG2-A16-CD81EGFP
# Conditions: human, HepG2-A16-CD81EGFP cells; read-out: INHIBITION
# Method in brief: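 Uninfected HepG2-A16-CD81EGFP cells, 3 × 10^3 per well, 1536-well, plated on prespotted compound at 10 μM final, parasite-free screening media added to match infected plates; puromycin 10 μM positive, DMSO 0.5% negative; run in parallel with 48 h PbLuc assay at 37 °C, 5% CO2; viability by CellTiter-Glo luminescence, normalized to controls.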
row,SMILES,cytotoxicity at 10 µM [%]
1,O=C(NC[C@H]1OC[C@@H](N(CC2CC2)CC2CC2)[C@@H]1O)Nc1ccccc1,-2.62
2,CC(=O)N1CCC(N2CCOC[C@H]2c2nc(-c3ccncc3)c[nH]2)CC1,1.58
3,CCOC(=O)[C@H]1[C@@H](O)C(=O)N(C)C12CCN(C(=O)CC1CCCC1)CC2,-1
4,COCCCNC(=O)c1cc(-c2ccc(OC)cc2)nn1C,1.54
5,Cc1nnc2ccc(OCCNS(=O)(=O)c3cccs3)nn12,-12.1
6,O=C(c1ccc(F)cc1F)N(CC(F)(F)F)C1CCOCC1,1.24
7,O=C(c1ccnnc1)N1CCO[C@H]2[C@@H](OCc3cccnc3)CC[C@@H]21,2.93
8,COc1nn(C)c2c1CCCN(C(=O)c1ccccc1F)C2,11.5
9,O=C1COC2(CCN(S(=O)(=O)C3CC3)CC2)CN1c1ccsc1,6.12
10,O=C(c1ccc2c(c1)OCO2)N1CCCSCC1CN1CCCC1 (stereo not drawn),6.95
11,CCn1c(=O)c2cc(S(N)(=O)=O)ccc2n(CC)c1=O,-13.4
12,CC(C)c1cc2c(s1)NC(c1ccccn1)NC2=O (stereo not drawn),-0.378
13,COCC(=O)N1CC(c2csc(NC(C)=O)n2)C1,-8.8
14,O=C(CNC(=O)C1(c2ccc(F)cc2F)CCC1)Nc1ccccn1,-16.5
15,Cc1ncc2c(n1)CN(CC1CCCCO1)CC2 (stereo not drawn),-2.3
16,Cc1ccc(CC(=O)NCC(O)c2cccc(C(F)(F)F)c2)cn1 (stereo not drawn),-18.6
17,Cc1ncccc1NS(=O)(=O)Cc1cccc(F)c1,2.43
18,O=C1CSc2ccc(C(=O)N3CCCC(n4cccn4)C3)cc2N1 (stereo not drawn),-6.65
19,Cc1cc(C)n(CC(C)CNC(=O)NCc2ccco2)n1 (stereo not drawn),-2.58
20,CC(C)N(C)C(=O)C1CSCN1S(=O)(=O)c1ccccc1F (stereo not drawn),8.65
21,Cc1ccc(C(F)(F)F)cc1NC(=O)C1CCCN1 (stereo not drawn),4.28
22,CCOCCN1CCN(c2ccc(C#N)cn2)CC1CC (stereo not drawn),1.02
23,CCn1cnnc1CNS(=O)(=O)N1CCCC1c1ccc(C)o1 (stereo not drawn),-144

row,SMILES,cytotoxicity at 10 µM [%]
1,CCN(CC)c1ccc(CNC(=O)N2CCC(C#N)CC2)cc1,-11.4
2,Cc1nc(C(=O)N(C)CC(F)(F)C(F)(F)F)c2ccccn12,2.56
3,CC1CCN(c2ccc(C(=O)N3CCCC3c3nncn3C)cn2)CC1 (stereo not drawn),-1.88
4,CN1C(=O)CCc2cc(NS(=O)(=O)Cc3cccc(F)c3)ccc21,3.6
5,O=C1CC2(CCSC2)C(=O)N1Cc1coc(-c2cccc(F)c2)n1 (stereo not drawn),-0.237
6,COc1ccc(Cl)cc1CCNC(=O)NCc1noc(C)n1,-4.76
7,COc1cc(C)ccc1OCCC(=O)N1CCC(N2CC=CC2)C1 (stereo not drawn),6.99
8,CN(Cc1ccc(C#N)cc1)CC1CCS(=O)(=O)C1 (stereo not drawn),-5.78
9,CCOCCCC(=O)NCc1ccnc(N2CCN(C)CC2)c1,-10.9
10,CCN(Cc1ccco1)C(C)c1nc(C(C)(C)C)no1 (stereo not drawn),0.623
11,CNS(=O)(=O)CC(=O)N1CCCc2cc(Br)ccc21,-12.5
12,CC(C)(C(=O)NCCCC(N)=O)c1cccc(Br)c1,4.23
13,O=C(Nc1cccc(F)c1)C1CCN(Cc2noc(C3CC3)n2)CC1,13.2
14,CC(C(=O)N1CCN(C(=O)c2ccc(F)cc2)CC1)n1ccnc1 (stereo not drawn),-2.2
15,CC(O)CNCc1c[nH]nc1-c1cc2ccccc2o1 (stereo not drawn),0.788
16,CCc1nccn1C1CCCN(C(=O)c2ccn(C)c(=O)c2)C1 (stereo not drawn),17
17,CCCS(=O)(=O)N1CCC(NC(=O)c2cc(CC)c(C)s2)CC1,-4.61
18,CCCN(C1CCc2ccccc2C1)S(C)(=O)=O (stereo not drawn),0.595
19,NC(=O)COc1cccc(C(=O)NCc2ccc(Cl)s2)c1,-0.935
20,N#Cc1cccc(OCCN2CCCC2C(=O)NCC(F)(F)F)c1 (stereo not drawn),-5.88
21,Cc1ccc(O)c(CNC2CCc3nc(C)nn3C2)n1 (stereo not drawn),-1.08
22,COc1cc(F)ccc1N(C)Cc1cccnc1,-3.47
23,Cc1cc(NCC2CC(=O)Nc3ccccc32)nc(C)n1 (stereo not drawn),0.344

row,SMILES,cytotoxicity at 10 µM [%]
1,Cc1cc(=O)n(C)cc1NC(=O)CC1CCC1,-9.64
2,CN(C(=O)CN1CCCC1c1cnn(C)c1)C(C)(C)C#N (stereo not drawn),-1.37
3,O=C(NCCc1ccccn1)N1CCSC2(CCCCC2)C1,-18.6
4,CCN(Cc1ccoc1)C(C(N)=O)c1cccc(Br)c1 (stereo not drawn),2.34
5,Cc1cccnc1CNC(=O)NC(C)Cc1c(C)nn(C)c1C (stereo not drawn),3.92
6,CCOCC(=O)N1CC(=O)Nc2cc(Br)ccc21,8.09
7,Cc1noc(CNC(=O)[C@@H](C)NC(=O)OC(C)(C)C)n1,4.91
8,N#Cc1ccc(OCCN2CCNC(=O)C2c2cccs2)cc1 (stereo not drawn),-2.62
9,CCSc1ccc(C(C)NC(=O)CCS(C)(=O)=O)cc1 (stereo not drawn),2.18
10,CC(C)N(Cc1cccnc1)C(=O)CSc1ccc(C#N)cc1,3.18
11,Cc1ccccc1C(CC(=O)N1CCc2sccc2C1)NC(N)=O (stereo not drawn),0.0773
12,CCc1cc(C(=O)N2CCc3c(ncn3CCc3ccccc3)C2)[nH]n1,-3.64
13,CC(Nc1ccc(CCN2CCOCC2)cc1)C(=O)N(C)CCC#N (stereo not drawn),-8.93
14,O=S(=O)(CC1CCOCC1)NCc1ccnc(O)c1,-5.47
15,CS(=O)(=O)NCC(=O)NC1CCc2nccn2C1 (stereo not drawn),16.2
16,Cn1cccc1C1CCCN1C(=O)NCCCn1cccn1 (stereo not drawn),19.2
17,CO[C@H]1CCN(C(=O)Cc2ccccn2)[C@H]1Cc1ccncc1,2.26
18,CN1CCN(c2ccc(C(=O)N3CCCC(c4ncc[nH]4)C3)cc2)CC1 (stereo not drawn),4.15
19,COCC(C)NCc1ccc2[nH]c(C)c(C)c2c1 (stereo not drawn),-3.06
20,O=C(c1ccc2nccnc2c1)N1C[C@@H](CN2CCCC2)[C@@H](CO)C1,4.23
21,O=C(c1cncc(NCC2COc3ccccc3C2)n1)N1CCOCC1 (stereo not drawn),-3.37
22,Cc1cccc(C(C(=O)N(C)Cc2cc(C)no2)N(C)C)c1 (stereo not drawn),4.94
23,CC(C)(C)N1CC(c2ncc(-c3ccc4c(c3)OCCO4)[nH]2)CC1=O (stereo not drawn),6.19

row,SMILES,cytotoxicity at 10 µM [%]
1,O=C(CSCC1CC1)N1CCCC(c2nccn2Cc2cccnc2)C1 (stereo not drawn),3.86
2,COc1cccc(-c2cnnc(N(C)CCC3CCCCO3)n2)c1 (stereo not drawn),12.7
3,CCCc1n[nH]c(=O)n1[C@@H](CC)c1ccccc1,-5.22
4,Cn1cnnc1C1CCCN(Cc2nc(Cc3ccccc3)no2)C1 (stereo not drawn),-4.29
5,COCCN(C)CC(=O)N1C[C@@H](C)[C@](O)(C(C)C)C1,4.9
6,COc1ccc(OC)c(C2CCN(CC(C)(C)N3CCOCC3)C2)c1 (stereo not drawn),-0.359
7,C=C(C)COc1ccccc1CN1CCC(C(=O)NCC)C1 (stereo not drawn),11.6
8,CC(C)C[C@H](NCc1cc(O)c2cccc(F)c2n1)C(N)=O,5.71
9,Cn1cccc1-c1cc(C(=O)N2CCCC2C(F)(F)F)[nH]n1 (stereo not drawn),-0.968
10,CC(C)[C@H]1CN(C(=O)CC2CCC2)C[C@@H]1N(C)C,8.91
11,O=C(CSCC1CC1)N1CCCC(c2nccn2Cc2ccccn2)C1 (stereo not drawn),1.34
12,O=C(C1CC(=O)N(c2ccccc2)C1)N1CCC2(CC1)OCCO2 (stereo not drawn),1.87
13,COc1cc2nc3n(c(=O)c2cc1OC)CCN(C)CC3,2.39
14,CC1CCCN(CCNC(=O)c2ccn(-c3ccc(F)cc3)n2)C1 (stereo not drawn),-0.734
15,O=C(CN1C=Nc2ccccc2S1(=O)=O)NCc1ccccc1F,-3.73
16,CN(C)c1ccc(C(=O)N2CCCC(n3cccn3)C2)nn1 (stereo not drawn),-4.43
17,Cc1cnc2c(S(=O)(=O)NCC3CCOC3)cccc2c1 (stereo not drawn),-6.94
18,CC(C)(C)c1ncc(C(=O)NC(C(N)=O)c2ccccc2)s1 (stereo not drawn),-1.96
19,Cc1cc(NC(=O)CN(C)C2CCCN(c3cccnn3)C2)on1 (stereo not drawn),-5.93
20,Cc1ccc(CC(=O)N2CCCC(c3nccs3)C2)cn1 (stereo not drawn),-2.01
21,CN(C)c1ccc(C(=O)N2CCCC2c2noc(C3CC3)n2)nn1 (stereo not drawn),-8.36
22,CN(Cc1noc(C2CC2)n1)C1CCN(Cc2ncc[nH]2)C1 (stereo not drawn),-1.87
23,CCc1cc(CNC(=O)N2CCC(Cc3cnn(C)c3)C2)on1 (stereo not drawn),-6.04

row,SMILES,cytotoxicity at 10 µM [%]
1,CNc1nc(CNC(=O)Nc2cccc(Cl)c2OC)cs1,-12.4
2,Cc1cnn(CCNCc2nnc(Cc3ccccc3)o2)c1,-8.63
3,CC(C(=O)NCCOc1ccccc1)n1cncn1 (stereo not drawn),-6.85
4,COCCCN1CCCC1c1noc(C2CC2)n1 (stereo not drawn),-11.5
5,CNC(=O)COc1ccc(CNCc2c(C)nn(C)c2N(C)C)cc1,-5.92
6,OC(CNCCn1cccn1)c1ccc(C(F)(F)F)cc1 (stereo not drawn),-5.4
7,Cc1nn(C)c(C)c1C1CCCN1C(=O)c1cnccn1 (stereo not drawn),-15.7
8,Cn1cc(C(=O)CC2CCCN2C(=O)c2coc3ccccc23)cn1 (stereo not drawn),-0.65
9,CCNC(c1ccc(Cl)cc1)c1cccnc1 (stereo not drawn),5.71
10,CS(=O)(=O)NCC1CCCN(C(=O)COCC(F)(F)F)C1 (stereo not drawn),-3.12
11,CC(C(=O)NCc1ccnc(N2CCN(C)CC2)c1)n1cccn1 (stereo not drawn),-10.2
12,CCN(CC)C(=O)C1CCC2(CCNCC2)CO1 (stereo not drawn),-146
13,O=C(Nc1cccnc1)[C@H]1C[C@H]2OCC[C@H]2N(C(=O)c2ccsc2)C1,-1.24
14,c1cncc(OC[C@]23COC[C@H]2CN(Cc2ccsc2)C3)c1,14.7
15,c1cnc(NC2COC3(CCN(Cc4ccoc4)CC3)C2)nc1 (stereo not drawn),2.11
16,O=C(NCC1CCOCC1)[C@@H]1C[C@@H]2CCN(Cc3ccco3)C[C@H]2O1,-8.09
17,CC(C)c1nn(C)c(N(C)C)c1CNCCC(=O)N(C)C,-6.02
18,Cn1cc(CN2CC[C@H]3O[C@@H](COCc4cccnc4)CC[C@H]32)cn1,-73.8
19,CCCNCc1cn(C)nc1-c1cccnc1,6.36
20,O=C(C1=CCCCC1)N1CCC2(CC1)COC(COc1ccccn1)C2 (stereo not drawn),-1.88
21,COC1COC2(CCN(Cc3ccccc3F)CC2)C1 (stereo not drawn),-5.58
